Tested on: U2OS
Assay: Multiplex assay against U2OS
Assay type: toxicity, cell-based
Details: human
Summary of the method: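 Live cells carried four stains from seeding: Hoechst33342, BioTracker Green Microtubule Cytoskeleton Dye, MitoTracker Red and Annexin V Alexa Fluor 680. They were imaged on a CQ1 microscope at 37°C and 5% CO2 after compound addition. Using CellPathfinder machine-learning gating, cells were split into Hoechst high-intensity objects or normal cells, normal cells into healthy, pyknosed or fragmented nuclei, and pyknosed cells into mitotic or apoptotic; tubulin, mitochondrial-mass and membrane-permeability phenotypes are per cents of healthy-nucleus cells.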

[1] = 12 h, 1 µM, compound concentration 1 uM, replicate 1
[2] = 12 h, 1 µM, compound concentration 1 uM, replicate 2
[3] = 12 h, 10 µM, compound concentration 10 uM, replicate 1
[4] = 12 h, 10 µM, compound concentration 10 uM, replicate 2
[5] = 24 h, 1 µM, compound concentration 1 uM, replicate 1
[6] = 24 h, 1 µM, compound concentration 1 uM, replicate 2
[7] = 24 h, 10 µM, compound concentration 10 uM, replicate 1
[8] = 24 h, 10 µM, compound concentration 10 uM, replicate 2
[9] = 48 h, 1 µM, compound concentration 1 uM, replicate 1
[10] = 48 h, 1 µM, compound concentration 1 uM, replicate 2
[11] = 48 h, 10 µM, compound concentration 10 uM, replicate 1
[12] = 48 h, 10 µM, compound concentration 10 uM, replicate 2

Cc1nn(C)c2nc(NNC(=O)Nc3cc(Cl)nc(Cl)c3)cc(C(C)C)c12
Population Apoptotic (%) [1]: 76%
Population Fragmented Nuclei (%) [1]: 23%
Population Healthy Nuclei (%) [1]: 66%
Population Hoechst High Intensity Objects (%) [1]: 1%
Population Membrane Permeable-Phenotype (%) [1]: 5%
Population Mitochondria Different-Phenotype (%) [1]: 3%
Population Mitotic Cells (%) [1]: 24%
Population Normal (%) [1]: 98%
Population Pyknosed Nuclei (%) [1]: 9%
Population Tubulin-Different-Phenotype (%) [1]: 2%
Total Cell Count [1]: 268
Population Apoptotic (%) [2]: 72%
Population Fragmented Nuclei (%) [2]: 14%
Population Healthy Nuclei (%) [2]: 76%
Population Hoechst High Intensity Objects (%) [2]: 2%
Population Membrane Permeable-Phenotype (%) [2]: 10%
Population Mitochondria Different-Phenotype (%) [2]: 7%
Population Mitotic Cells (%) [2]: 27%
Population Normal (%) [2]: 97%
Population Pyknosed Nuclei (%) [2]: 8%
Population Tubulin-Different-Phenotype (%) [2]: 7%
Total Cell Count [2]: 131
Population Apoptotic (%) [3]: 77%
Population Fragmented Nuclei (%) [3]: 21%
Population Healthy Nuclei (%) [3]: 56%
Population Hoechst High Intensity Objects (%) [3]: 7%
Population Membrane Permeable-Phenotype (%) [3]: 75%
Population Mitochondria Different-Phenotype (%) [3]: 46%
Population Mitotic Cells (%) [3]: 22%
Population Normal (%) [3]: 92%
Population Pyknosed Nuclei (%) [3]: 21%
Population Tubulin-Different-Phenotype (%) [3]: 80%
Total Cell Count [3]: 222
Population Apoptotic (%) [4]: 47%
Population Fragmented Nuclei (%) [4]: 15%
Population Healthy Nuclei (%) [4]: 63%
Population Hoechst High Intensity Objects (%) [4]: 4%
Population Membrane Permeable-Phenotype (%) [4]: 57%
Population Mitochondria Different-Phenotype (%) [4]: 63%
Population Mitotic Cells (%) [4]: 52%
Population Normal (%) [4]: 95%
Population Tubulin-Different-Phenotype (%) [4]: 77%
Total Cell Count [4]: 104
Population Apoptotic (%) [5]: 80%
Population Fragmented Nuclei (%) [5]: 20%
Population Healthy Nuclei (%) [5]: 71%
Population Hoechst High Intensity Objects (%) [5]: 0%
Population Membrane Permeable-Phenotype (%) [5]: 4%
Population Mitochondria Different-Phenotype (%) [5]: 2%
Population Mitotic Cells (%) [5]: 19%
Population Normal (%) [5]: 99%
Population Pyknosed Nuclei (%) [5]: 8%
Population Tubulin-Different-Phenotype (%) [5]: 1%
Total Cell Count [5]: 328
Population Apoptotic (%) [6]: 93%
Population Fragmented Nuclei (%) [6]: 17%
Population Healthy Nuclei (%) [6]: 73%
Population Hoechst High Intensity Objects (%) [6]: 2%
Population Membrane Permeable-Phenotype (%) [6]: 9%
Population Mitochondria Different-Phenotype (%) [6]: 4%
Population Mitotic Cells (%) [6]: 6%
Population Normal (%) [6]: 97%
Population Pyknosed Nuclei (%) [6]: 9%
Population Tubulin-Different-Phenotype (%) [6]: 4%
Total Cell Count [6]: 168
Population Apoptotic (%) [7]: 78%
Population Fragmented Nuclei (%) [7]: 19%
Population Healthy Nuclei (%) [7]: 49%
Population Hoechst High Intensity Objects (%) [7]: 5%
Population Membrane Permeable-Phenotype (%) [7]: 69%
Population Mitochondria Different-Phenotype (%) [7]: 58%
Population Mitotic Cells (%) [7]: 21%
Population Normal (%) [7]: 94%
Population Pyknosed Nuclei (%) [7]: 31%
Population Tubulin-Different-Phenotype (%) [7]: 77%
Total Cell Count [7]: 218
Population Apoptotic (%) [8]: 69%
Population Fragmented Nuclei (%) [8]: 16%
Population Healthy Nuclei (%) [8]: 61%
Population Hoechst High Intensity Objects (%) [8]: 2%
Population Membrane Permeable-Phenotype (%) [8]: 42%
Population Mitochondria Different-Phenotype (%) [8]: 51%
Population Mitotic Cells (%) [8]: 30%
Population Normal (%) [8]: 97%
Population Pyknosed Nuclei (%) [8]: 21%
Population Tubulin-Different-Phenotype (%) [8]: 57%
Total Cell Count [8]: 110
Population Apoptotic (%) [9]: 88%
Population Fragmented Nuclei (%) [9]: 17%
Population Healthy Nuclei (%) [9]: 75%
Population Hoechst High Intensity Objects (%) [9]: 2%
Population Membrane Permeable-Phenotype (%) [9]: 4%
Population Mitochondria Different-Phenotype (%) [9]: 3%
Population Mitotic Cells (%) [9]: 11%
Population Normal (%) [9]: 97%
Population Pyknosed Nuclei (%) [9]: 7%
Population Tubulin-Different-Phenotype (%) [9]: 2%
Total Cell Count [9]: 504
Population Apoptotic (%) [10]: 86%
Population Fragmented Nuclei (%) [10]: 21%
Population Healthy Nuclei (%) [10]: 65%
Population Hoechst High Intensity Objects (%) [10]: 1%
Population Membrane Permeable-Phenotype (%) [10]: 8%
Population Mitochondria Different-Phenotype (%) [10]: 4%
Population Mitotic Cells (%) [10]: 13%
Population Normal (%) [10]: 98%
Population Pyknosed Nuclei (%) [10]: 12%
Population Tubulin-Different-Phenotype (%) [10]: 5%
Total Cell Count [10]: 247
Population Apoptotic (%) [11]: 83%
Population Fragmented Nuclei (%) [11]: 24%
Population Healthy Nuclei (%) [11]: 43%
Population Hoechst High Intensity Objects (%) [11]: 9%
Population Membrane Permeable-Phenotype (%) [11]: 51%
Population Mitochondria Different-Phenotype (%) [11]: 46%
Population Mitotic Cells (%) [11]: 16%
Population Normal (%) [11]: 90%
Population Pyknosed Nuclei (%) [11]: 32%
Population Tubulin-Different-Phenotype (%) [11]: 49%
Total Cell Count [11]: 244
Population Apoptotic (%) [12]: 80%
Population Healthy Nuclei (%) [12]: 48%
Population Hoechst High Intensity Objects (%) [12]: 6%
Population Mitochondria Different-Phenotype (%) [12]: 63%
Population Mitotic Cells (%) [12]: 20%
Population Normal (%) [12]: 93%
Population Pyknosed Nuclei (%) [12]: 27%
Population Tubulin-Different-Phenotype (%) [12]: 57%
Total Cell Count [12]: 115

— ChEMBL document CHEMBL5058577, “EUbOPEN Chemogenomics Library 2 (Multiplex)” (2022)
